Results as given in ChEMBL document CHEMBL4619779, “Tideglusib and Its Analogues As Inhibitors of Staphylococcus aureus SrtA” (J Med Chem, 2020).
pIC50: −log10 of the molar value. Converted amounts (≈) assume the structure as drawn. The source made the active and inactive calls. The calls are words filed in the database; no cut-off is given here.

Legend:
Sortase A [1] = target: T1, Sortase A (Staphylococcus aureus, UniProt Q9S446, DELTAN24); test: Inhibition of Staphylococcus aureus SrtA delta N24 mutant expressed in Escherichia coli BL21 (DE3) assessed as reduction in IsdA (64 to 323 residues) transpeptidation incubated for 20 mins by SDS-PAGE analysis
Method in brief: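 His-tagged SrtAΔN24 (100 µg) was preincubated 20 min at rt with compound (1–25 µM) in 50 mM Tris-HCl pH 7.5, 150 mM NaCl, 5 mM CaCl2. IsdA64-323 (150 µg) and 3 mM Gly3 were then added for 1.5 hr at 37 °C. […] Three independent experiments.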

Staphylococcus aureus [2] = test: Antibacterial activity against Staphylococcus aureus subsp. aureus str. Newman assessed as reduction in bacterial growth incubated for 24 hrs; assay type: functional
Method in brief: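 Overnight culture diluted 1:1000 in TSB, grown to A600 0.6-0.8, then diluted 1:400 in TSB. Aliquots incubated with the compound at a range of concentrations. A600 read every 1 hr for 24 hr to build growth curves. Technical triplicates per point; three independent experiments.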

Sortase A [3] = target: T1, Sortase A; test: Inhibition of Staphylococcus aureus SrtA delta N24 mutant expressed in Escherichia coli BL21 (DE3) using Abz-LPATG-Dnp substrate incubated for 20 mins by FRET-based assay
Method in brief: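 His-tagged SrtAΔN24 (1 µM) was preincubated 20 min at rt with compound (0.2–100 µM) in 50 mM Tris-HCl pH 7.5, 150 mM NaCl, 5 mM CaCl2. Abz-LPATG-Dnp was added at 10 µM and fluorescence (ex 309 / em 420 nm) was read each minute for 20 min. IC50 came from a sigmoidal fit. Technical triplicates, three independent experiments.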

[4] = test system: Sortase A (Staphylococcus aureus), Q9S446 [UNDEFINED MUTATION]; test: Time dependent inhibition of Staphylococcus aureus SrtA delta N24 mutant expressed in Escherichia coli BL21 (DE3) assessed as reduction in IsdA (64 to 323 residues) transpeptidation by SDS-PAGE analysis
[5] = test system: Sortase A (Staphylococcus aureus), Q9S446 [UNDEFINED MUTATION]; test: Inhibition of SrtA delta N24 mutant in Staphylococcus aureus subsp. aureus str. Newman reduction in abundance of anchored SpA by FITC-labeled human IgG fluorescence based assay
Method in brief: (§1)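 Newman wild type and ΔsrtA were diluted 1:1000 in TSB and grown at 37 °C with inhibitor until A600 reached 1.0. Cells were PBS-washed, labelled with FITC-human IgG for 30 min at rt, and washed again before fluorescence was read. Triplicate wells, three independent experiments, unpaired two-tailed t-test.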

[6] = test system: Sortase A (Staphylococcus aureus), Q9S446 [UNDEFINED MUTATION]; test: Covalent binding affinity to Staphylococcus aureus SrtA delta N24 mutant assessed as induction of m/z shift incubated for 12 hrs by ESI-LC/MS analysis
Method in brief: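 His-tagged SrtAΔN24 preincubated 12 hr with or without a 10-fold excess of compound. Diluted in 50% acetonitrile / 0.2% formic acid, run on a C8 column with a 10–90% acetonitrile gradient over 11 min, then ESI-TOF MS. MTSET served as the covalent reference.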

[7] = test system: Sortase A (Staphylococcus aureus), Q9S446 [UNDEFINED MUTATION]; test: Effect on structural folding of Staphylococcus aureus SrtA delta N24 mutant expressed in Escherichia coli BL21 (DE3 assessed as induction of gross structural perturbations by CD spectroscopy
Method in brief: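 SrtAΔN24 at 10 µM was incubated with compound dissolved in methanol, and CD spectra were recorded. Two independent experiments.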

[8] = test system: Sortase A (Staphylococcus aureus), Q9S446 [UNDEFINED MUTATION]; test: Inhibition of Staphylococcus aureus SrtA delta N24 mutant expressed in Escherichia coli BL21 (DE3) using Abz-LPATG-Dnp substrate incubated for 20 mins in presence of 0.01% v/v Triton X-100 by FRET-based assay
[9] = test system: Sortase A (Staphylococcus aureus), Q9S446 [UNDEFINED MUTATION]; test: Binding affinity to Staphylococcus aureus SrtA delta N24 mutant expressed in Escherichia coli BL21 (DE3 assessed as attenuation of NMR signals by CPMG-NMR analysis
Method in brief: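 NMR titration in 20 mM sodium phosphate pH 7.4, 100 mM NaCl, 2% DMSO, at 25 °C on a 600 MHz spectrometer with a cryoprobe.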

[10] = test system: Sortase A (Staphylococcus aureus), Q9S446 [UNDEFINED MUTATION]; test: Reversible inhibition of Staphylococcus aureus SrtA delta N24 mutant expressed in Escherichia coli BL21 (DE3) assessed as reduction in IsdA (64 to 323 residues) transpeptidation incubated for 20 mins followed by 10 fold compound dilution by SDS-PAGE analysis
Staphylococcus aureus [11] = test: Antibiofilm activity against Staphylococcus aureus subsp. aureus str. Newman assessed as reduction in biofilm biomass at 25 to 100 uM incubated for 18 hrs by Crystal violet staining assay; assay type: functional, organism-based
Method in brief: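 Overnight culture diluted 1:100 in TSB, plated in quadruplicate with inhibitor, and held static at 37 °C for 18 hr. Wells rinsed with PBS, and the dried, fixed biofilm stained with 0.1% crystal violet for 15 min. Stain dissolved in 30% acetic acid and absorbance read at 595 nm. Three independent experiments.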

[12] = Solubility in PBS in presence of 1% DMSO by LC/MS analysis; assay type: physicochemical; conditions: PBS with 1% DMSO
[13] = test system: Sortase A (Staphylococcus aureus), Q9S446 [UNDEFINED MUTATION]; test: Covalent inhibition of Staphylococcus aureus SrtA delta N24 mutant expressed in Escherichia coli BL21 (DE3) assessed as reduction in IsdA (64 to 323 residues) transpeptidation incubated for 20 mins followed by 10 fold compound dilution by SDS-PAGE analysis
[14] = test system: Sortase A (Staphylococcus aureus), Q9S446 [UNDEFINED MUTATION]; test: Inhibition of SrtA delta N24 mutant in Staphylococcus aureus subsp. aureus str. Newman reduction in abundance of anchored SpA by Western blot analysis
Method in brief: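 Newman was diluted 1:1000 and grown at 37 °C with inhibitor to A600 3.0. Cells were PBS-washed and digested with lysozyme for 30 min at 37 °C. Protoplasts were removed and the supernatant (cell wall fraction) was separated by SDS-PAGE and immunoblotted for SpA, with ClpP as the loading control. Three independent experiments.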

[15] = test system: Sortase A (Staphylococcus aureus), Q9S446 [UNDEFINED MUTATION]; test: Inhibition of SrtA delta N24 mutant in Staphylococcus aureus subsp. aureus str. Newman reduction in abundance of anchored SpA at 100 uM by FITC-labeled human IgG fluorescence based assay; method in brief: as §1

SMILES	pIC50 (Sortase A [1])	MIC (Staphylococcus aureus [2]) [µg/mL]	pIC50 (Sortase A [3])	further results
Cc1ccc(Cn2c(=O)sn(-c3c(C)noc3C)c2=O)cc1	5.33	> 100	5.96	–
O=c1sn(C2CCCC2)c(=O)n1C1CCCCC1	< 4.30	6.2 (≈ 23.1 µM)	4.99	–
Cc1noc(C)c1-n1sc(=O)n(Cc2ccc(Cl)cc2)c1=O	5.39	> 100	6.00	–
CC(C)n1c(=O)sn(Cc2ccccc2)c1=O	< 4.30	6.2 (≈ 24.8 µM)	< 4.00	–
Cc1noc(C)c1-n1sc(=O)n(Cc2ccc(Cl)c(Cl)c2)c1=O	5.47	> 100	6.05	–
Cc1noc(C)c1-n1sc(=O)n(Cc2ccccc2)c1=O	5.34	> 100	6.10	TDI [4]: inactive; inhibition [5]: Dose-dependent effect; Activity [6]: inactive; Activity [7]: inactive; inhibition [8]: Active; Activity [9]: Dose-dependent effect; inhibition [10]: Active; Activity (Staphylococcus aureus [11]): Active; solubility [12]: 144 µg/mL
C[N+](C)(C)CCSS(C)(=O)=O	–	–	–	inhibition [5]: Active; Activity [6]: 120 Da; inhibition [13]: Active; inhibition [14]: Active
CCn1sc(=O)n(Cc2ccc(C)cc2)c1=O	< 4.30	6.2 (≈ 24.8 µM)	4.78	–
CCCCn1c(=O)sn(Cc2ccccc2)c1=O	4.67	6.2 (≈ 23.5 µM)	5.08	–
CCn1sc(=O)n(Cc2ccc(Cl)cc2)c1=O	< 4.30	6.2 (≈ 22.9 µM)	5.06	–
CCCNC1=C(c2ccccc2)C(=O)C2C(/C=C/S(=O)(=O)c3ccccc3)=CC=CC2C1=O (centres undefined)	–	–	–	inhibition [15]: inactive
O=c1sn(-c2cccc3ccccc23)c(=O)n1Cc1cccc(O)c1	5.04	> 100	5.80	–
CCCCn1sc(=O)n(CCCC)c1=O	< 4.30	3.1 (≈ 13.5 µM)	4.36	–
O=c1sn(-c2cccc3ccccc23)c(=O)n1Cc1ccc(O)cc1	5.33	100 (≈ 285 µM)	5.59	–
O=c1sn(CCc2ccccc2)c(=O)n1C1CCCCC1	< 4.30	12.5 (≈ 41.1 µM)	< 4.00	–
CCn1c(=O)sn(-c2cccc3ccccc23)c1=O	5.09	> 100	6.15	–
O=c1sn(-c2cccc3c2OCO3)c(=O)n1Cc1ccccc1	5.33	> 100	5.47	–
Cc1noc(C)c1-n1sc(=O)n(Cc2ccccc2Cl)c1=O	5.43	> 100	6.22	–
O=c1sn(Cc2ccccc2)c(=O)n1Cc1ccccc1Cl	4.55	12.5 (≈ 37.6 µM)	5.47	–
O=c1sn(Cc2ccccc2)c(=O)n1CCCl	4.78	25 (≈ 92.3 µM)	5.70	–
CCn1c(=O)sn(-c2c(C)noc2C)c1=O	5.20	> 100	5.82	–

SMILES	pIC50 (Sortase A [1])	MIC (Staphylococcus aureus [2]) [µg/mL]	pIC50 (Sortase A [3])	further results
Cc1noc(C)c1-n1sc(=O)n(C(C)C)c1=O	< 4.30	> 100	4.90	–
Cn1c(=O)sn(-c2cccc3ccccc23)c1=O	5.10	100 (≈ 387 µM)	6.10	–
O=c1sn(Cc2ccccc2)c(=O)n1Cc1ccccc1	4.89	12.5 (≈ 41.9 µM)	5.15	–
CCn1sc(=O)n(CCc2ccccc2)c1=O	< 4.30	6.2 (≈ 24.8 µM)	4.79	–
O=c1sn(CCc2ccccc2)c(=O)n1Cc1ccccc1	4.37	12.5 (≈ 40 µM)	5.00	–
O=c1sn(-c2cccc3ccccc23)c(=O)n1Cc1ccccc1O	4.49	> 100	5.89	–
Cn1c(=O)sn(Cc2ccccc2)c1=O	4.63	12.5 (≈ 56.2 µM)	5.46	–
O=c1sn(-c2cccc3ccccc23)c(=O)n1Cc1ccc(Cl)cc1	4.64	100 (≈ 271 µM)	6.15	–
CC(C)n1c(=O)sn(CCc2ccccc2)c1=O	< 4.30	25 (≈ 94.6 µM)	< 4.00	–
O=c1sn(-c2cccc3c2CCC3)c(=O)n1Cc1ccccc1	4.34	> 100	5.36	–
O=c1sn(-c2cccc3ccccc23)c(=O)n1Cc1ccc(F)cc1	5.23	100 (≈ 284 µM)	5.39	–
Cc1ccc(Cn2c(=O)sn(-c3cccc4ccccc34)c2=O)cc1	4.90	100 (≈ 287 µM)	5.92	–
O=c1sn(Cc2ccccc2)c(=O)n1-c1cccc(F)c1	< 4.30	12.5 (≈ 41.3 µM)	< 4.00	–
COc1ccc(Cn2c(=O)sn(-c3c(C)noc3C)c2=O)cc1	5.30	> 100	5.92	–
O=c1sn(-c2cccc3ccccc23)c(=O)n1Cc1ccc(Cl)c(Cl)c1	4.84	50 (≈ 124 µM)	6.05	–
CCCCn1c(=O)sn(-c2c(C)noc2C)c1=O	5.39	> 100	5.96	–
CCCCn1c(=O)sn(-c2cccc3ccccc23)c1=O	4.90	100 (≈ 333 µM)	6.05	–
O=c1sn(Cc2ccccc2)c(=O)n1Cc1ccc(Cl)c(Cl)c1	4.71	12.5 (≈ 34 µM)	5.54	–
O=c1sn(-c2cccc3ccccc23)c(=O)n1CCc1ccccc1	4.56	> 100	6.22	–
Cc1ccc(Cn2c(=O)sn(Cc3ccccc3)c2=O)cc1	4.45	12.5 (≈ 40 µM)	5.29	–
O=c1sn(-c2cccc3c2CCCC3)c(=O)n1Cc1ccccc1	4.50	50 (≈ 148 µM)	5.22	–
